Results: ChEMBL document CHEMBL1138388, “Chemically programmed antibodies: endothelin receptor targeting CovX-Bodies” (Bioorg Med Chem Lett, 2007)
The source made the active and inactive calls. The calls are words filed in the database; no cut-off is given here.

Columns and labels:
Homo sapiens = organism: Homo sapiens; test: Selectivity for human ETA receptor over human ETB receptor
Endothelin-1 receptor = target: T1, Endothelin-1 receptor (Homo sapiens, UniProt P25101); test: Displacement of [125I]ET1 from human ETA receptor expressed in CHO cells; type: cell-based
T1 sequence (P25101 whole entry): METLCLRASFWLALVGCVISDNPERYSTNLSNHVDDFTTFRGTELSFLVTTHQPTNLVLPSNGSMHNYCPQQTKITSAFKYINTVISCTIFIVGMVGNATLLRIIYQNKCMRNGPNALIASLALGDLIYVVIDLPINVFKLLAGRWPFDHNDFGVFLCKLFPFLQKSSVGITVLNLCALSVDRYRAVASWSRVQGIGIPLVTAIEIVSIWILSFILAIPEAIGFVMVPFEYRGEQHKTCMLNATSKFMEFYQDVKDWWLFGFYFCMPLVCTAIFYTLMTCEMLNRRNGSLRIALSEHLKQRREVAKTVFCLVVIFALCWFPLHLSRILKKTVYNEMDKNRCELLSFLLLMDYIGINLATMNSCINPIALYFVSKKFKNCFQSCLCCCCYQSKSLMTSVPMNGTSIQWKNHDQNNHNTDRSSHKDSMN
How it was run: (§1)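 Competitive binding against 125I-labeled ET-1 on CHO cells stably expressing human ETA or ETB receptor. Six concentrations, 1 µM to 10 pM, at least three measurements each. IC50 taken from the means.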

[1] = target: T2, Endothelin receptor type B (Homo sapiens, UniProt P24530); test: Displacement of [125I]ET1 from human ETB receptor expressed in CHO cells; type: cell-based; how it was run: as §1
T2 sequence (P24530 whole entry): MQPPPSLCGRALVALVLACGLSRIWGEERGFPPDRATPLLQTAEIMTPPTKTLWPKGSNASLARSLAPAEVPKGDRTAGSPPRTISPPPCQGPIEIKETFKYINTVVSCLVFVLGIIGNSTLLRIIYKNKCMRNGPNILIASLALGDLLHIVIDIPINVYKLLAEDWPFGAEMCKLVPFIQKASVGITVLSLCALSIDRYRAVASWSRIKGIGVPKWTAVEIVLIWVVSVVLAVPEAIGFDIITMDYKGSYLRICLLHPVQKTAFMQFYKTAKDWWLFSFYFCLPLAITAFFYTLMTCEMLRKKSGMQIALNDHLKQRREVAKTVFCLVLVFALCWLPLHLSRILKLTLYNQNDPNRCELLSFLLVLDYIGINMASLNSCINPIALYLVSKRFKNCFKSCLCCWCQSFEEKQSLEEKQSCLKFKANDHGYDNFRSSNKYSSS

PC-3 [2] = test: Inhibition of tumor growth in human PC3 cells xenografted mouse at 2 mg/kg after 31 days; type: functional; conditions: PC-3, 744 h
How it was run: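 PC-3 prostate cancer xenograft. Dosing at 2 mg/kg […]. Tumor volume growth inhibition read at day 31 against vehicle control. Significance by one-way ANOVA with Dunnett's test to vehicle.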

PC-3 [3] = test: Inhibition of tumor growth in PC3 cells xenografted mouse at 0.25 mg/kg administered once weekly for 31 days; type: functional, organism-based; set-up: dose 0.25 mg/kg; conditions: Homo sapiens
How it was run: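 PC-3 prostate cancer xenograft. Dosing at 0.25 mg/kg once weekly. Tumor volume tracked to day 31 against vehicle control. Significance by one-way ANOVA with Dunnett's multiple comparison test to vehicle.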

Ratio IC50 (Homo sapiens) | IC50 (Endothelin-1 receptor) [nM] | IC50 [1] [nM] | SMILES | inhibition in vivo at 2 mg/kg (PC-3 [2]) [%] | Activity (PC-3 [3])
8980 | 1 | 6000 | CN(Cc1cc(-c2ncco2)ccc1-c1ccccc1S(=O)(=O)Nc1ccno1)C(=O)CC(C)(C)C | 50 | 
564 | 7.7 | 4510 | CC(=O)CC(=O)CCc1ccc(NC(=O)CCOCCOCCOCCOCCOCCOCCOCCOCCOCCOCCOCCNC(=O)CCCC(=O)N(C)Cc2cc(-c3ncco3)ccc2-c2ccccc2S(=O)(=O)Nc2ccno2)cc1 |  | 
228 | 21.6 | 4920 | CC(=O)CC(=O)CCc1ccc(NC(=O)CCOCCOCCOCCOCCOc2ccc(CCC(=O)N(C)Cc3cc(-c4ncco4)ccc3-c3ccccc3S(=O)(=O)Nc3ccno3)cc2)cc1 |  | 
564 | 8 | 4690 | CC(=O)CC(=O)CCc1ccc(NC(=O)CCOCCOCCOCCOCCOCCOCCOCCC(=O)N(C)Cc2cc(-c3ncco3)ccc2-c2ccccc2S(=O)(=O)Nc2ccno2)cc1 |  | 
 | 44.9 | > 10000 | CC(=O)CC(=O)CCc1ccc(NC(=O)CCOCCOCCOCCOc2ccc(-c3ccccc3S(=O)(=O)Nc3ccno3)c(CN(C)C(=O)CC(C)(C)C)c2)cc1 |  | 
1120 | 1.6 | 1110 | CC(=O)CC(=O)CCc1ccc(NC(=O)CCOCCOCCOCCOCC(=O)N(C)Cc2cc(-c3ncco3)ccc2-c2ccccc2S(=O)(=O)Nc2ccno2)cc1 |  | inactive
420 | 4.6 | 1910 | CC(=O)CC(=O)CCc1ccc(NC(=O)CCOCCOCCOCCOCCOc2ccc(CC(=O)N(C)Cc3cc(-c4ncco4)ccc3-c3ccccc3S(=O)(=O)Nc3ccno3)cc2)cc1 |  | 
